# Assay results reported in ChEMBL document CHEMBL1154676, “Synthetic mRNA splicing modulator compounds with in vivo antitumor activity” (J Med Chem, 2009).
# pIC50: −log10 of the molar value. Active and inactive are the calls of the source. The rule behind the calls is not given here.
# How the values were obtained:
# [1] = system: JVM-2; test: Cytotoxicity against human JVM2 cells after 72 hrs by XTT assay; format: functional, cell-based; conditions: JVM-2, 72 h
# Procedure, shortened: (§1)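 Cells grown at 37 °C, 5% CO2; HFF in DMEM with 10% FBS, PrEC in prostate epithelial growth medium. Adherent lines seeded overnight, suspension lines same day; compounds diluted from DMSO stocks into media at various final concentrations, 72 h exposure. XTT reagent added 4 h, absorbance 490 nm (reference 690 nm). Growth as % of vehicle; IC50 from sigmoidal dose-response fit; mean ± SEM, three independent experiments.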
# [2] = system: WiDr; test: Cytotoxicity against human WiDr cells after 72 hrs by XTT assay; format: functional, cell-based; procedure, shortened: as §1
# [3] = system: PC-3; test: Cytotoxicity against human PC3 cells after 72 hrs by XTT assay; format: functional, cell-based; conditions: PC-3, 72 h; procedure, shortened: as §1
# [4] = Cytotoxicity against human JeKo1 cells after 72 hrs by XTT assay; format: functional, cell-based; conditions: JeKo-1, 72 h; procedure, shortened: as §1
# [5] = system: JeKo-1; test: Anticancer activity against human JeKo1 cells transplanted in Es-1/SCID mouse assessed as decrease in tumor volume at 50 to 100 mg/kg, iv measured after 25 days; format: functional, organism-based
# [6] = system: HeLa; test: Inhibition of spliceosome splicing activity in human HeLa cells assessed as mRNA products at 0.5 to 10 uM by autoradiography; format: cell-based
# [7] = system: HeLa; test: Anticancer activity in human HeLa cells assessed as aggregation of SC35 and SF3b protein SAP155 at 10 uM after 4 hrs by immunofluorescence analysis; format: functional, cell-based
# Procedure, shortened: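 HeLa cells on glass coverslips exposed 4 h to 10 μM compound in DMSO (DMSO-only control), fixed in cold methanol at −20 °C for 10 min. Stained with anti-SC35 or anti-SAP155 primary (1/100, 1 h, 37 °C), then Alexa Fluor 488 anti-mouse secondary (1/200). Splicing-factor distribution imaged by fluorescence microscopy at 60X.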
# [8] = Chemical stability in phosphate buffer assessed as half life at pH 7.4 at 37 degC; format: physicochemical
smiles,measurement,setting,value
CC(/C=C/[C@@H]1C[C@](O)(CCl)CC(C)(C)O1)=C\C[C@H]1CC[C@@H](NC(=O)/C=C\[C@H](C)OC(=O)N2CCN(C3CCCCCC3)CC2)CC1,pIC50,[1],< 5.00
same,pIC50,[2],< 5.90
same,pIC50,[3],< 5.30
CC(/C=C/[C@@H]1C[C@]2(CO2)CC(C)(C)O1)=C\C[C@H]1CC[C@@H](NC(=O)/C=C\[C@H](C)OC(=O)N2CCN(CCO)CC2)CC1,pIC50,[1],< 6.30
same,pIC50,[2],< 5.90
same,pIC50,[3],< 5.60
same,pIC50,[4],< 6.30
CC(/C=C/[C@@H]1C[C@]2(CO2)CC(C)(C)O1)=C\C[C@H]1CC[C@@H](NC(=O)/C=C\[C@H](C)OC(=O)c2ccccc2)CC1,pIC50,[2],6.39
same,pIC50,[3],5.31
same,pIC50,[4],6.39
CC(/C=C/[C@@H]1C[C@]2(CO2)CC(C)(C)O1)=C\C[C@H]1CC[C@@H](NC(=O)/C=C\[C@H](C)OC(=O)C2CCN(c3ccnc(C(F)(F)F)n3)CC2)CC1,pIC50,[2],< 6.00
same,pIC50,[3],< 5.00
same,pIC50,[4],< 6.00
CC(/C=C/[C@@H]1C[C@]2(CO2)CC(C)(C)O1)=C\C[C@H]1CC[C@@H](NC(=O)/C=C\[C@H](C)O)CC1,pIC50,[1],5.82
same,pIC50,[2],5.00
same,pIC50,[3],5.00
same,pIC50,[4],5.80
COc1cccc(N2CCN(C(=O)O[C@@H](C)/C=C\C(=O)N[C@H]3CC[C@@H](C/C=C(C)/C=C/[C@@H]4C[C@]5(CO5)CC(C)(C)O4)CC3)CC2)c1,pIC50,[1],< 6.30
same,pIC50,[2],< 5.90
same,pIC50,[3],< 5.60
same,pIC50,[4],< 6.30
CC(/C=C/[C@@H]1C[C@]2(CO2)CC(C)(C)O1)=C\C[C@H]1CC[C@@H](NC(=O)/C=C\[C@H](C)OC(=O)c2cccn2C)CC1,pIC50,[2],6.41
same,pIC50,[3],5.37
same,pIC50,[4],6.41
CC(/C=C/[C@@H]1C[C@]2(CO2)CC(C)(C)O1)=C\C[C@H]1CC[C@@H](NC(=O)/C=C\[C@H](C)OC(=O)c2ccco2)CC1,pIC50,[2],6.85
same,pIC50,[3],5.46
same,pIC50,[4],6.85
CC(/C=C/[C@@H]1C[C@]2(CO2)CC(C)(C)O1)=C\C[C@H]1OC[C@@H](NC(=O)/C=C\[C@H](C)OC(=O)C(C)C)CO1,Activity,[5],Active
same,pIC50,[4],6.82
same,Activity,[6],Active
same,Activity,[7],Active
CC(=O)O[C@@H](C)/C=C\C(=O)N[C@@H]1C[C@H](C)[C@H](C/C=C(C)/C=C/[C@H]2O[C@](C)(O)C[C@@]3(CO3)[C@@H]2O)O[C@@H]1C,half-life,[8],4 h
CC(=O)O[C@@H](C)/C=C\C(=O)N[C@H]1CC[C@@H](C/C=C(C)/C=C/[C@@H]2C[C@]3(CO3)CC(C)(C)O2)CC1,pIC50,[4],7.00
CC(/C=C/[C@@H]1C[C@]2(CO2)CC(C)(C)O1)=C\C[C@H]1CC[C@@H](NC(=O)/C=C\[C@H](C)OC(=O)c2cccnc2)CC1,pIC50,[2],6.77
same,pIC50,[3],5.09
same,pIC50,[4],6.77
CC(/C=C/[C@@H]1C[C@]2(CO2)CC(C)(C)O1)=C\C[C@H]1CC[C@@H](NC(=O)/C=C\[C@H](C)OC(=O)C2CCN(C)CC2)CC1,pIC50,[3],5.00
same,pIC50,[4],< 6.00
CC(/C=C/[C@@H]1C[C@]2(CO2)CC(C)(C)O1)=C\C[C@H]1CC[C@@H](NC(=O)/C=C\[C@H](C)OC(=O)C2CCOCC2)CC1,pIC50,[3],5.70
same,pIC50,[4],6.35
CC(/C=C/[C@@H]1C[C@]2(CO2)CC(C)(C)O1)=C\C[C@H]1CC[C@@H](NC(=O)/C=C\[C@H](C)OC(=O)N2CCN(C)CC2)CC1,pIC50,[1],< 6.30
same,pIC50,[2],< 5.90
same,pIC50,[3],< 5.60
same,pIC50,[4],< 6.30
CC(/C=C/[C@@H]1C[C@]2(CO2)CC(C)(C)O1)=C\C[C@H]1CC[C@@H](NC(=O)/C=C\[C@H](C)OC(=O)N2CCN(C3CCCCCC3)CC2)CC1,pIC50,[1],< 6.00
same,pIC50,[3],< 5.30
